LMPTP block – LMPTP (human) inhibition. P24666. recombinant LMPTP-A, OMFP fluorogenic substrate, fluorescence intensity. inhibition, % at 20 µM. 360,000 compounds, 0.22% hits;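 active means compounds that cut the enzyme signal by at least half of the control window in the single-dose screen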;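 further: plate controls were DMSO wells with enzyme plus substrate for no effect and substrate without enzyme for full effect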
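Assay system: LMPTP-A, protein tyrosine phosphatase of low molecular weight / Medium: pH 6.0 Bis-Tris buffer with DTT and Triton X-100 / Schedule: 50 min enzyme reaction at room temperature, protected from light / Measured by: endpoint fluorescence intensity from OMFP dephosphorylation / Read-out basis: % inhibition relative to no-enzyme and uninhibited control wells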
STEP block – inhibitors of human striatal-enriched phosphatase STEP | recombinant STEP, OMFP fluorogenic substrate, fluorescence | 360,000 compounds, 0.25% hits | inhibition, % at 20 µM | P54829;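 active means inhibition at 20 µM, scaled per plate between control wells, above about 37%, limit read from the data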;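 further: 0% = DMSO with enzyme and substrate and 100% = substrate only without enzyme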
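medium = Bis-Tris buffer pH 6.0, 2.5 mM DTT, 0.005% Tween 20 | test system = STEP (striatal-enriched tyrosine phosphatase) enzyme, cell-free | measure = normalized % inhibition | compound dosing = 20 µM, 1% DMSO | also added = 25 µM OMFP | schedule = reaction 20 min, ambient temperature | measured by = fluorescence read at 480 nm ex / 540 nm em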
Scp-1 inhibitor – Scp-1 (human) phosphatase inhibition; Recombinant Scp1, phosphopeptide, malachite green phosphate absorbance; inhibition, % at 20 µM; 340,000 compounds, 0.88% hits;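 active means inhibition above about 50% at 20 µM, limit read from the data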;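 further: plate controls were DMSO wells with enzyme for no effect and wells lacking enzyme for full effect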
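System: truncated SCP-1 phosphatase (76-261aa); medium: Tris acetate buffer pH 5.5 with MgCl2 and Tween-20; incubation: 45 min room-temperature reaction, 5 min colour, 30 min stabiliser; compound: single 20 µM dose, 1% DMSO; reagent: Phosphorylated 17-residue peptide substrate; read-out: % inhibition at 20 µM; technique: colorimetric free-phosphate detection, absorbance 630 nm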
SUMO1 PPI mod – SUMO1-SIM interaction modulation; P63165; SUMO1 binding to a labelled peptide, TR-FRET, 1 h; inhibition, % at 20 µM; 360,000 compounds, 0.33% hits; in the data active means inhibition above about 37%
FAS TE block – FAS thioesterase (human) inhibition. recombinant FAS-TE, OMFH fluorogenic substrate, fluorescence endpoint. inhibition, % at 15 µM. 360,000 compounds, 0.67% hits;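 active means compounds whose normalised, plate-corrected inhibition of enzyme fluorescence in the single-dose primary screen is 50% or more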;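 further: 0% = DMSO with enzyme and 100% = substrate without enzyme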
FAS-TE inh conf – confirmation of human fatty acid synthase thioesterase inhibitors | shares compounds with FAS TE block | inhibition, % at 15 µM | recombinant FAS-TE, OMFH fluorogenic substrate, fluorescence | 2,300 compounds, 45% hits | AID 624325;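 active means compounds inhibiting the enzyme by at least 50% at 15 µM in any one of the replicates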;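 further: 0% = enzyme with DMSO only and 100% = wells lacking enzyme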
Active calls of the source: *; . = no result given. Shown are actives, neighbours in structure and some others; about 1.9% of the full set was active somewhere.

SMILES	LMPTP block	STEP block	Scp-1 inhibitor	SUMO1 PPI mod	FAS TE block	FAS-TE inh conf
COC(=O)c1ccccc1-c1ccc(/C=C2\C(=O)N(c3ccccc3)N=C2c2ccccc2)o1	5	3	-8	39	-1	.
Cc1ccc(C)c(N2C(=N)S/C(=C\c3ccc(-c4ccccc4C(=O)O)o3)C2=O)c1	5	7	27	34	-2	.
CC(C)(C)C1N=C(c2ccc3ccccc3c2)OC1=O (configuration not stated)	-1	-1	-2	-6	-9	.
O=C(NC1CCCC1)N[C@@H]1C=C[C@@H](CC(=O)N2CCOCC2)O[C@@H]1CO	-1	.	.	3	.	.
CCc1ccccc1NC(=O)CCc1c(C)nn(-c2ccc(N3CCOCC3)nn2)c1C	-2	1	7	-3	-6	.
COc1ccc(C)cc1-n1nnnc1SCc1nc(N)nc(N(C)C)n1	0	-1	.	2	-4	.
CC(C)Cn1c(O)c(N=NC(=O)c2cccc(S(=O)(=O)N3CCCCC3)c2)c2ccccc21	5	5	-16	-7	58*	24
Cc1ccc(-c2csc(NC(=O)c3cc([N+](=O)[O-])ccc3N3CCOCC3)n2)cc1	1	3	-6	-12	71*	8
CN1C(C(=O)NCc2cccc(Br)c2)CC2Cn3c(nc4cc(Cl)c(Cl)cc43)C21 (configuration not stated)	0	-2	-4	-2	57*	44*
O=C(O)CCCNc1c(C(=O)Nc2ccc(Cl)cc2)cc([N+](=O)[O-])cc1[N+](=O)[O-]	-1	-1	-5	-15	74*	81*
C#CCOCCOCCOCCNc1nc(N2CCN(C(=O)[C@H](CCC(=O)O)n3cc([C@@H](N)CCCCN)nn3)CC2)nc(N2CCN(C(=O)[C@H](CCCCN)n3cc([C@@H](N)CC(N)=O)nn3)CC2)n1	-11	-4	-11	-49	-14	.
O=C(CSc1ccc(Cl)cc1)N1CCN(c2ncc(C(F)(F)F)cc2Cl)CC1	6	5	-7	-3	53*	25
C[C@@]12C(=O)Nc3ccccc3C(=O)N1[C@H]1c3cc(Cl)ccc3OC[C@@H]1[C@@H]2c1ccccc1	2	0	-6	8	47	.
COc1cccc(C(Nc2ccccn2)c2c(NC(=O)c3ccco3)sc(C)c2C)c1 (configuration not stated)	5	3	-5	-2	54*	11
Cc1c(C(=O)Nc2ccc(Cl)cc2)c2ccccn2c1C(=O)c1ccccc1	1	3	-7	2	22	.
Cc1ccc2c(c1)c1ccc3c(c1n2C)C(=O)C=CC3=O	31	4	-7	-5	54*	10
O=C(NC1CCCCC1)c1nc(-c2c(F)cccc2F)oc1-c1ccccc1	4	.	.	2	.	.
